Ecoli tolC: growth inhibitors of E. coli tolC mutant, primary screen, strain BW25113 ΔtolC::kan, 384-well | OD615 | growth inhibition, % at 10 µM (by protocol) | 65,000 compounds, 2.2% hits | AID 573, 2007;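 active = growth inhibition at or above a cutoff equal to the mean over every tested compound plus 3 SD, cut at about 60% in these data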;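 also: growth measured after 20 h incubation at 37 °C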
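Assay system: tolC-deleted E. coli BW25113. Medium: kanamycin-containing LB broth (50 µg/mL). Dosing: 10 µM final, single dose. Timing: bacterial growth with compound for 20 h at 37 °C. Detection: A615 absorbance measurement. Read-out basis: growth inhibition in percent.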
PLAP activator: PLAP enzyme activators, biochemical, luminescence, HTS; purified PLAP enzyme, luminescent substrate read-out; active compounds read high; activation fold at 20 µM; 96,000 compounds, 1.2% hits; Alkaline phosphatase, placental type (Homo sapiens), P05187; in the data active = activation fold above about 2
Target sequence (P05187 whole entry, looked up): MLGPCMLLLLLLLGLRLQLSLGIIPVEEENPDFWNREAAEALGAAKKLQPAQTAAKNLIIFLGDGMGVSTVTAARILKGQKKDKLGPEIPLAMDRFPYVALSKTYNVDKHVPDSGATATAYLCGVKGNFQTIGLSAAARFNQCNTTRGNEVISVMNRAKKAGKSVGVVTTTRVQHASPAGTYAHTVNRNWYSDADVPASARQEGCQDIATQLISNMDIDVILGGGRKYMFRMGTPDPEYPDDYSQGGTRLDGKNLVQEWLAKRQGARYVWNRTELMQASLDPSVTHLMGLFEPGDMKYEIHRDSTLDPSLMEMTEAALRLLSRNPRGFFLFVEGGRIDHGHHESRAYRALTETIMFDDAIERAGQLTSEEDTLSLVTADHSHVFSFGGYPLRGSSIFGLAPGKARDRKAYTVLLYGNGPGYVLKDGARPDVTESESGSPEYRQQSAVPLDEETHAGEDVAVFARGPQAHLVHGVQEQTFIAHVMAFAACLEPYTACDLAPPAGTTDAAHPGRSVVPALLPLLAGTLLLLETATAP
PostGolgi ctrl: growth inhibition of yeast control strain, primary screen, counter-screen for post-Golgi transport modulator project. efflux-deficient yeast background strain, growth absorbance A615, 16 h. inhibition, % at 10 µM. 98,000 compounds, 5% hits. AID 738, 2007
E coli WT exp: growth inhibitors of wild-type E. coli, primary screen, strain BW25113, expanded library, OD600; OD600 absorbance; growth inhibition, % at 100 µM; 98,000 compounds, 0.15% hits; AID 710, 2007;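 active = growth inhibition above about 50% at one test dose, limit read from the data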;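 also: growth measured after 20 h incubation at 37 °C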
PostGolgi yeast: phenotypic screen on post-Golgi transport, primary screen | post-Golgi transport phenotypic cell assay | inhibition, % at 10 µM | 98,000 compounds, 0.9% hits;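 also: yeast cells grown in 1536-well plates; yeast grown about 18 h at 30C before absorbance read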
Hits are given with their value; – = inactive; · = no result shown. Only some compounds are listed: those with a hit (about 7.2% of all), similar ones and a draw of the others. Rule as the data show it, unless noted: active = inhibition above about 30%; inactive = the rest.

SMILES | Ecoli tolC | PLAP activator | PostGolgi ctrl | E coli WT exp | PostGolgi yeast
CCOc1ccc2nc(SCc3ccc(C(=O)OC)o3)[nH]c2c1 | – | 2.2 | – | – | –
CC(=O)NC(c1ccco1)c1ccc2cccnc2c1O (stereo not drawn) | – | 2.7 | – | – | –
CCOc1ccc2nc(SCC(=O)Nc3ccc4c(c3)OCCO4)[nH]c2c1 | · | 2.1 | – | – | –
Cc1ccc(OCCCCn2cnc3ccccc32)c(C)c1 | · | – | 32.2 | – | –
Cn1c(=O)c2c(nc(CN3CCN(C(=O)c4ccco4)CC3)n2CCCc2ccccc2)n(C)c1=O | – | – | 32 | – | –
COc1cc(C(=O)NCc2nnc(SCC(=O)N3CCc4ccccc43)o2)cc(OC)c1OC | – | – | – | – | –
COc1ccc(OC)c(NC(=O)c2cc3n(n2)C(C(F)(F)F)CC(c2ccc4c(c2)OCO4)N3)c1 (stereo not drawn) | – | · | · | · | ·
O=C(Nc1scc(-c2cccs2)c1C(=O)O)c1cccs1 | 75.1 | – | – | – | –
Cn1c(SCCCC(=O)c2ccc(F)cc2)nnc1-c1ccncc1 | · | – | – | – | –
Cc1ccc2nc(NC(=O)CCNS(=O)(=O)c3ccc(Br)s3)sc2c1 | – | – | 41.9 | – | –
CC1CCCC(C)N1C(=O)Cn1cc(/C=C2/C(=O)Nc3ccccc32)c2ccccc21 (stereo not drawn) | · | – | 82 | – | –
COc1ccc(C(=O)Cn2c(C(=O)/C=C/c3ccccc3)nc3ccccc32)cc1 | · | – | – | – | –
Cc1ccc(-n2c(Cc3cccn3C)nnc2SCC(=O)NCc2ccc3c(c2)OCO3)cc1 | – | – | 32.5 | – | –
O=C1CCCN1CCCN1C(=O)N[C@@H](Cc2ccccc2)C1=O | – | – | 35.2 | – | –
CC1CC(N(C(=O)c2ccco2)c2ccccc2)c2ccccc2N1 (stereo not drawn) | 68 | – | – | – | –
O=C(NCc1ccccn1)c1nnc(Cc2ccc(Cl)cc2)o1 | – | · | · | · | ·
Cn1cc(SCC(=O)NCc2ccc3c(c2)OCO3)c2ccccc21 | – | – | – | – | –
c1ccc2c(c1)ncn2CCC1CCCCC1 | – | – | 80 | – | –
O=S(=O)(c1ccc(OCC(O)CN2CCN(c3ccccc3O)CC2)cc1)N1CCOCC1 (stereo not drawn) | – | – | 44.5 | – | –
Cc1ccc(CNC(=O)C2CCCN(S(=O)(=O)c3c(C)n[nH]c3C)C2)cc1 (stereo not drawn) | · | 2.3 | – | – | –
COC(=O)c1ccc(CSc2nc3ccccc3o2)cc1 | 65.3 | – | – | – | –
CCCn1c(=O)c2ccccc2n2c(SCc3c(C(=O)OCC)oc4ccccc34)nnc12 | – | – | 51 | – | –
O=C(O)CCCC(=O)N1CCc2cc(S(=O)(=O)N3CCc4ccccc43)ccc21 | 75 | – | – | – | –
Cc1ccc(C2C(C#N)=C(N)SC(N)=C2C#N)cc1 | – | – | 39.6 | – | –
Cc1cccc(C)c1OCC(O)Cn1c2ccccc2c2ccccc21 (stereo not drawn) | · | – | 49.7 | – | –
SMILES | Ecoli tolC | PLAP activator | PostGolgi ctrl | E coli WT exp | PostGolgi yeast
CC(=O)N1CCN(c2cc(N3CCc4ccccc4C3)c(F)cc2[N+](=O)[O-])CC1 | · | – | – | – | –
CC(=O)c1ccc(OCC(O)CN2CC(C)OC(C)C2)cc1 (stereo not drawn) | – | – | – | – | –
Cc1ccc(S(=O)(=O)N2CCOCC2)cc1C(=O)N1c2ccccc2Sc2ccccc21 | · | – | – | – | –
COC(=O)c1cc(CSc2nc3ccccc3[nH]2)oc1C | · | 2.3 | – | – | –
CN(C)c1oc(-c2ccccc2Cl)nc1C#N | – | – | – | – | –
Cc1ccccc1N(CC(=O)NC1CCCC1)C(=O)c1oc(C(C)(C)C)cc1C | · | – | – | – | –
COC(=O)C1=C(C)NC(C)=C(C(=O)OC)C1c1cc2cc(C)ccc2[nH]c1=O | – | – | – | – | –
CS(=O)(=O)N1CCN(c2ccccc2NC(=O)c2ccc(-c3ccc(Br)cc3)o2)CC1 | · | – | – | – | –
COC(=O)c1cc(OC)c(OC)cc1NC(=O)CN1CCCCC1 | – | – | – | – | –
COc1cc(NC(=O)Cn2nc(Cc3cccnc3)c3ccccc3c2=O)cc(OC)c1OC | · | – | – | – | –
Cc1ccc2c(c1)N(CC(=O)NC1CCCc3ccccc31)C(=O)CO2 (stereo not drawn) | – | – | 34 | – | –
Cc1ccc(NC(=S)NNC(=O)CCn2cc(C)cn2)cc1 | · | 2.4 | – | – | –
CCOc1ccc(S(=O)(=O)N2CCCC2)cc1 | · | – | – | – | –
Cc1ccccc1NC(=O)C1CCCN1C(=O)NC1CCCCC1 (stereo not drawn) | – | – | – | – | –
Cc1ccc(C)c2[nH]c(=O)c(CN(Cc3ccco3)C(=O)Nc3ccccc3)cc12 | – | – | 42 | – | –
Cc1cccc(C(=O)N2CCN(c3ccc(C(F)(F)F)cn3)CC2)c1C | · | 2.1 | – | – | –
CC(C)OCCCNC(=O)c1cccs1 | – | – | 32.3 | – | –
Cc1onc(-c2c(F)cccc2Cl)c1C(=O)OCC(=O)NC(c1ccccc1)c1ccccc1 | · | – | – | – | –
COc1ccc(N2CCN(/C(=N\S(=O)(=O)c3ccccc3)Nc3nc(C)cc(C)n3)CC2)cc1 | – | – | – | – | –
COc1ccc(-n2cnc3c(cnn3CCC#N)c2=N)cc1 | – | – | – | – | –
COc1ccc(Cn2c(C3CC3)nc3ccc(NC(=O)c4ccco4)cc3c2=O)cc1 | – | – | – | – | –
CCOC(=O)C1CCCN(c2ncnc3c2cnn3-c2ccc(Cl)cc2)C1 (stereo not drawn) | 73 | – | – | – | –
Cc1ccc(-c2nc3ccccc3s2)cc1S(=O)(=O)N1CCCC1 | · | – | 30.8 | – | –
CCOc1ccc(C2/C(=C(\O)c3c(C)[nH]c(C(=O)OC)c3C)C(=O)C(=O)N2CCN(C)C)cc1 (stereo not drawn) | – | – | – | – | –
CCCCNS(=O)(=O)c1ccc2nc(SCC(=O)c3ccccc3OC)[nH]c2c1 | · | 2.2 | – | – | –
SMILES | Ecoli tolC | PLAP activator | PostGolgi ctrl | E coli WT exp | PostGolgi yeast
Cc1csc(NC(=O)C2CCN(S(=O)(=O)c3ccc4c(c3)oc(=O)n4C)CC2)n1 | · | – | – | – | –
CCCCc1cc(O)c(CCCC)c(O)c1 | 63 | – | 42 | – | –
C=CCn1c(NC(=O)c2ccccc2)c(C#N)c2nc3ccccc3nc21 | 88.6 | · | · | · | ·
Cc1ccc(C(=O)/C=C/c2cn(CN3CCN(C)CC3)c3ccccc23)cc1 | · | – | 41.1 | – | –
CCCCNc1ncnc2c1cnn2-c1ccccc1 | – | – | – | – | –
COC(=O)c1cc(NC(=O)CC2SC(=Nc3ccccc3)N(CCc3c[nH]c4ccccc34)C2=O)cc(C(=O)OC)c1 (stereo not drawn) | · | – | – | – | –
CCOC(=O)N1CCC2(CC1)C(C#N)=C(N)OC1=C2C(=O)CC(C)C1 (stereo not drawn) | · | – | – | – | –
C=CCn1c(N(C)C)nc2c1c(=O)[nH]c(=O)n2C | – | · | · | · | ·
Cc1cccc(-n2ncc3c(N4CC(C)CC(C)C4)ncnc32)c1 (stereo not drawn) | 63 | – | 33 | – | –
CCOc1cc(N2CCOCC2)c(OCC)cc1NC(=O)Cc1cccc(OC)c1 | · | – | – | – | –
COc1ccc(Cl)cc1NC(=O)c1ccco1 | – | – | – | – | –
CCCc1cc(C(N)=O)c(NC(=O)c2ccoc2C)s1 | – | – | – | – | –
CCCS(=O)(=O)C(=C(Nc1ccccc1)Nc1ccccc1)S(=O)(=O)CCC | · | – | – | – | –
COc1ccc(-c2[nH]c(-c3cccc(OC)c3)nc2SCC(=O)NCc2ccco2)cc1 | 67 | – | – | – | –

Compound activity as filed in PubChem.
